How the values were obtained:
[1] = target: 72 kDa type IV collagenase (Homo sapiens, UniProt P08253); test: Inhibition of recombinant human MMP-2 assessed as substrate cleavage after 20 hrs by fluorescence assay
How it was run: (§1)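 Enzyme inhibition IC50s derived from at least six measurements, standard errors normally <5% within an assay; a standard compound run to keep assay-to-assay variability within twofold.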

[2] = target: Matrix metalloproteinase-14 (Homo sapiens, UniProt P50281); test: Inhibition of recombinant human MMP-14 assessed as substrate cleavage after 20 hrs by fluorescence assay; how it was run: as §1
Collagenase 3 = Collagenase 3 (Homo sapiens, UniProt P45452); test: Inhibition of recombinant human MMP-13 assessed as substrate cleavage after 20 hrs by fluorescence assay; how it was run: as §1
[3] = target: T1, A disintegrin and metalloproteinase with thrombospondin motifs 4 (Homo sapiens, UniProt O75173); test: Inhibition of ADAMTS-4 assessed as substrate cleavage after 16 hrs by fluorescence assay; how it was run: as §1
T1 sequence (O75173 whole entry): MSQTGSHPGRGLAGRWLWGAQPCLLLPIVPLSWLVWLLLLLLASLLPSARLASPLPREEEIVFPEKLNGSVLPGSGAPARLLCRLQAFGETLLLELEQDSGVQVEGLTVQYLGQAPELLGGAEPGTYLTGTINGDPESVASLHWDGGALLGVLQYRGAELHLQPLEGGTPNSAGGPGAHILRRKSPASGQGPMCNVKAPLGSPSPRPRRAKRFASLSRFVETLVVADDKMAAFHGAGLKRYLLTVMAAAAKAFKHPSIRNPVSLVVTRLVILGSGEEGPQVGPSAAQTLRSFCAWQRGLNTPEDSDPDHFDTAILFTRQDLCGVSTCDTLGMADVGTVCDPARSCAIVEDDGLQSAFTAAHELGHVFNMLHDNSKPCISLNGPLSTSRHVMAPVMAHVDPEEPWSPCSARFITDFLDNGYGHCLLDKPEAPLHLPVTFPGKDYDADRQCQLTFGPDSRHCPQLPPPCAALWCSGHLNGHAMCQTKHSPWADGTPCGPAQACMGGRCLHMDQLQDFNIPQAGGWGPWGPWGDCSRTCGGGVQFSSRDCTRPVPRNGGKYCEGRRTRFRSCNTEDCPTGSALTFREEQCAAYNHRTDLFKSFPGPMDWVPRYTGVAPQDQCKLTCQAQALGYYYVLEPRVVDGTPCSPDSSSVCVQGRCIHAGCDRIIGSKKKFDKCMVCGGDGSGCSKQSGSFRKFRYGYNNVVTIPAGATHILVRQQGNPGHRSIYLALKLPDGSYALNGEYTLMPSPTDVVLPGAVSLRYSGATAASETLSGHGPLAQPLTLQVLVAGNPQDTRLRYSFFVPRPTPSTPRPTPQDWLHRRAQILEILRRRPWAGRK

[4] = target: T2, A disintegrin and metalloproteinase with thrombospondin motifs 5 (Homo sapiens, UniProt Q9UNA0); test: Inhibition of ADAMTS-5 assessed as substrate cleavage after 16 hrs by fluorescence assay; how it was run: as §1
T2 sequence (Q9UNA0 whole entry): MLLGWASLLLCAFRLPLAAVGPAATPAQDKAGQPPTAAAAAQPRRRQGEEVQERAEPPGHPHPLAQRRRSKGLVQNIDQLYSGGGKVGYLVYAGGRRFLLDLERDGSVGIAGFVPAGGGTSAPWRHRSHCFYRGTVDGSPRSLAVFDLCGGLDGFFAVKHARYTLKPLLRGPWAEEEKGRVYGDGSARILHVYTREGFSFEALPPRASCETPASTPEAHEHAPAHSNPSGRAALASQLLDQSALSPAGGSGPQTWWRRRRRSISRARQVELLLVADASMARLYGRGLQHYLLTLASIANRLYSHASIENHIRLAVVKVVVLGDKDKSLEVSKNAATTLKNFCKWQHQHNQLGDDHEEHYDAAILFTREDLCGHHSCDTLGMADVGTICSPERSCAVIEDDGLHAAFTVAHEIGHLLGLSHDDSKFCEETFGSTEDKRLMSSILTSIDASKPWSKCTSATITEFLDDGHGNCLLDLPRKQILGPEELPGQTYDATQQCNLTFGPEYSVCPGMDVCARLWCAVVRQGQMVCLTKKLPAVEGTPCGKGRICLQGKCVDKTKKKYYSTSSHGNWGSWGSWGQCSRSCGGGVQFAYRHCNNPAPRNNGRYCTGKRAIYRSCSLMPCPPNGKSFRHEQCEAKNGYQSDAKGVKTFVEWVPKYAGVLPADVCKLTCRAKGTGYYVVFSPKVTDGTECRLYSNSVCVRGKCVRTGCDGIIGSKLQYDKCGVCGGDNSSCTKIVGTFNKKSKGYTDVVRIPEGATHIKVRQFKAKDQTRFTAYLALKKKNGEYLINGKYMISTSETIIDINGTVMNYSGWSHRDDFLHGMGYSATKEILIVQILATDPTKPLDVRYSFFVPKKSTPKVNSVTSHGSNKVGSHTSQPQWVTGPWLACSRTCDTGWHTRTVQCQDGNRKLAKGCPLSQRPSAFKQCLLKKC

[5] = target: Matrix metalloproteinase-9 (Homo sapiens, UniProt P14780); test: Inhibition of recombinant human MMP-9 assessed as substrate cleavage after 20 hrs by fluorescence assay; how it was run: as §1
Matrix metalloproteinase-9, sequence (P14780 whole entry): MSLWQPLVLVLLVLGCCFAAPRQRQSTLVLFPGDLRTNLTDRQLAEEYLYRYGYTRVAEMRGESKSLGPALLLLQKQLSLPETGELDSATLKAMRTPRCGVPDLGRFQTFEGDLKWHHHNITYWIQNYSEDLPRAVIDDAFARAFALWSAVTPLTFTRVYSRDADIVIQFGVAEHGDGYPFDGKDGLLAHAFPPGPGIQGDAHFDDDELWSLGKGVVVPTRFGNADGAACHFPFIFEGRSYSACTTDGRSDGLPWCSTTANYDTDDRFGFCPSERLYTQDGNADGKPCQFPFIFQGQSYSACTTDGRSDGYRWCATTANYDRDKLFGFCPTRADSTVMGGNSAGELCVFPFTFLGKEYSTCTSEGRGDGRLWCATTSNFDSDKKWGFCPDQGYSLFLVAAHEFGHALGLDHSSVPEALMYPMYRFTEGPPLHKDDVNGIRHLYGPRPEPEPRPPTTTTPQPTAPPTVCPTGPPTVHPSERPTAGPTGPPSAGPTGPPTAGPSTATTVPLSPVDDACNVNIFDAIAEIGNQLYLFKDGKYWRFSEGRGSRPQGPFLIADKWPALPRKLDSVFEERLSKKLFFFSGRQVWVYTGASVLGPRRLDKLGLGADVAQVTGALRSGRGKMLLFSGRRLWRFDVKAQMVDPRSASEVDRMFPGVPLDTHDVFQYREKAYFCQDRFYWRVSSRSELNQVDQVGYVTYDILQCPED

[6] = Intrinsic clearance in human liver microsomes; format: ADME, Microsome
How it was run: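 Human liver microsome metabolism; intrinsic clearance expressed as μL/min/mg, reported as mean of eight separate experiments.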

Interstitial collagenase = target: T3, Interstitial collagenase (Homo sapiens, UniProt P03956); test: Inhibition of recombinant human MMP-1 assessed as substrate cleavage after 20 hrs by fluorescence assay; how it was run: as §1
T3 sequence (P03956 whole entry): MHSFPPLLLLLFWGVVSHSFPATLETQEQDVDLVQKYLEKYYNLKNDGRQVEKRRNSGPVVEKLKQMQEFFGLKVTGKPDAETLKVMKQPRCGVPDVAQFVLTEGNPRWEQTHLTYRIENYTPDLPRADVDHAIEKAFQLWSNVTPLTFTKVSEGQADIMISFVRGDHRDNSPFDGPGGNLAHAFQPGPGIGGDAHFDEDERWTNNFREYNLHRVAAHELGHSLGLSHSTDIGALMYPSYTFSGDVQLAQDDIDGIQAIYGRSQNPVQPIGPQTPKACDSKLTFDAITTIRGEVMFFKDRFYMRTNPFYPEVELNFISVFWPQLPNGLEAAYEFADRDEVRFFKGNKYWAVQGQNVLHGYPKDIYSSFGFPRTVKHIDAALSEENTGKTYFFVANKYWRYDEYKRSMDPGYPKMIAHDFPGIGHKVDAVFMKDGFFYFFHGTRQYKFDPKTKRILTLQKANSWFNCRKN

Cytochrome P450 3A4 = Cytochrome P450 3A4 (Homo sapiens, UniProt P08684); test: Inhibition of CYP3A4; format: ADME
Cytochrome P450 3A4, sequence (P08684 whole entry, canonical isoform): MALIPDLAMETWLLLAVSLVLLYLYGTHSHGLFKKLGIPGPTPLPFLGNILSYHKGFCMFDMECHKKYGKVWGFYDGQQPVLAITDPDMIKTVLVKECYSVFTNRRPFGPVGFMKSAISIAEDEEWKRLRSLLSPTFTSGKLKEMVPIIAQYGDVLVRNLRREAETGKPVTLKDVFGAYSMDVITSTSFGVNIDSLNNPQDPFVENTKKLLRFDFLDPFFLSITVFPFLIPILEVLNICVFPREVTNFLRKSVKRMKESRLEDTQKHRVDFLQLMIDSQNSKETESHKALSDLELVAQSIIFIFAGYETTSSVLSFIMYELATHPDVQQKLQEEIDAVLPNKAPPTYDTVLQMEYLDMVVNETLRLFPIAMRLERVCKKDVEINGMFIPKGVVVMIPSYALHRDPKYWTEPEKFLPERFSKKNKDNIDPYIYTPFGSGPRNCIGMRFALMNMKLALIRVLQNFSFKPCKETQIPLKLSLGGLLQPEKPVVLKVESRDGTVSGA
How it was run: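 Inhibition of cytochrome P450 isoforms 1A2, 2C9, 2C19, 2D6 and 3A4, reported as pIC50.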

72 kDa type IV collagenase, sequence (P08253 whole entry): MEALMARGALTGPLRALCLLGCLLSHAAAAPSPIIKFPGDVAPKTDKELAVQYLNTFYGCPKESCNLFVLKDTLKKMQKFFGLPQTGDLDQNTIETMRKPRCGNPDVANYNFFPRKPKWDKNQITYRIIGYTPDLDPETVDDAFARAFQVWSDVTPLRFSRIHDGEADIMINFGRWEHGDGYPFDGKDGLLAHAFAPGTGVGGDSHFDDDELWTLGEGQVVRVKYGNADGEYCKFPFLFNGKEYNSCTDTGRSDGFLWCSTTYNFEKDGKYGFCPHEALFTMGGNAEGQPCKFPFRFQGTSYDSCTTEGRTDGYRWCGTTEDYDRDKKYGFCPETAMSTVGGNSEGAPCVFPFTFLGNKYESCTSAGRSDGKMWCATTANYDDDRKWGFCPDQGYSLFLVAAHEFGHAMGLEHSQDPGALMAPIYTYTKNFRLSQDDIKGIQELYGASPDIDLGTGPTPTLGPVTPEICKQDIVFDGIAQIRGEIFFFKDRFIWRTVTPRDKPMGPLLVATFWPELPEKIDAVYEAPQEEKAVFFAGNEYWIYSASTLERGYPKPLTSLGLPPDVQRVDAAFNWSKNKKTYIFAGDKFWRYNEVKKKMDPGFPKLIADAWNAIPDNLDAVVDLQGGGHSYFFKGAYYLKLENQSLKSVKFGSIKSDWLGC

SMILES | IC50 [1] [µM] | IC50 [2] [µM] | IC50 (Collagenase 3) [nM] | IC50 [3] [nM] | IC50 [4] [nM] | IC50 [5] [µM] | microsomal CLint [6] [µL/min/mg] | IC50 (Interstitial collagenase) [µM] | IC50 (Cytochrome P450 3A4) [µM]
Cc1noc(C)c1CCC1CCN(S(=O)(=O)CC2(N(O)C=O)CCN(S(C)(=O)=O)CC2)CC1 | > 10 | > 10 | 4600 | 29 | 310 | > 10 | 6.5 | > 10 | –
Cc1noc(C)c1CCC1CCN(S(=O)(=O)CC2(N(O)C=O)CCCCCC2)CC1 | > 10 | > 10 | > 10000 | 48 | 1500 | > 10 | 59 | > 10 | –
O=CN(O)C1(CS(=O)(=O)N2CCC(CCc3ccc(F)cc3C(F)(F)F)CC2)CCN(C(=O)C2CCC2)CC1 | – | – | – | 8.7 | 61 | – | – | – | –
CC(C)(CS(=O)(=O)N1CCN(c2ccc(F)cc2)CC1)N(O)C=O | – | 1.4 | 1400 | 92 | – | – | – | > 10 | > 10
Cc1noc(C)c1CCC1CCN(S(=O)(=O)CC2(N(O)C=O)CCCC2)CC1 | > 10 | > 10 | > 10000 | 52 | 1900 | > 10 | – | > 10 | –
Cc1ccccc1CCC1CCN(S(=O)(=O)CC2(N(O)C=O)CCOCC2)CC1 | 0.62 | > 0.77 | > 600 | 5.6 | 31 | > 1.8 | < 2 | > 10 | –
O=CN(O)C1(CS(=O)(=O)N2CCC(CCc3ccccc3)CC2)CCOCC1 | 0.15 | 1.2 | 260 | 470 | 1700 | 0.67 | 8.8 | > 10 | –
Cc1cc(C(F)(F)F)ccc1CCC1CCN(S(=O)(=O)CC2(N(O)C=O)CCN(C(=O)C3CCC3)CC2)CC1 | – | – | – | 1.2 | 79 | – | – | – | –
Cc1cc(C)c(CCC2CCN(S(=O)(=O)CC3(N(O)C=O)CCOCC3)CC2)cn1 | 7.6 | > 10 | > 10000 | 130 | 1400 | 8.9 | – | > 10 | –
Cc1noc(C)c1CCC1CCN(S(=O)(=O)CC2(N(O)C=O)CCCCC2)CC1 | > 10 | > 7.5 | > 4100 | 20 | 850 | > 10 | – | > 10 | –
CS(=O)(=O)c1ccc(CCC2CCN(S(=O)(=O)CC3(N(O)C=O)CCOCC3)CC2)c(C2CC2)c1 | > 10 | > 10 | > 10000 | 1.4 | 950 | > 10 | 3.7 | > 10 | –
Cc1cc(Cl)ccc1CCC1CCN(S(=O)(=O)CC2(N(O)C=O)CCN(C(=O)C3CCC3)CC2)CC1 | – | – | – | 1.2 | 20 | – | – | – | –
Cc1cccnc1CCC1CCN(S(=O)(=O)CC2(N(O)C=O)CCOCC2)CC1 | 1.1 | 2.9 | 1100 | 100 | 580 | 8.5 | 3.8 | > 10 | –
Cc1noc(C)c1CCC1CCN(S(=O)(=O)CC2(N(O)C=O)CCN(C(=O)N3CCC3)CC2)CC1 | > 10 | > 10 | > 10000 | 11 | 480 | > 10 | 31 | > 10 | –
CC(=O)N1CCC(CS(=O)(=O)N2CCC(CCc3c(C)noc3C)CC2)(N(O)C=O)CC1 | > 10 | > 10 | > 10000 | 24 | 820 | > 10 | < 2 | > 10 | –
Cc1noc(C)c1CCC1CCN(S(=O)(=O)CC2(N(O)C=O)CCC2)CC1 | > 10 | > 10 | > 10000 | 51 | 1500 | > 10 | 3.3 | > 10 | –
Cc1cc(Cl)ccc1CCC1CCN(S(=O)(=O)CC2(N(O)C=O)CCOCC2)CC1 | 1.4 | > 10 | 780 | 2.7 | 65 | 1.2 | – | > 10 | –
Cc1ncccc1CCC1CCN(S(=O)(=O)CC2(N(O)C=O)CCOCC2)CC1 | 3.8 | 8 | 2000 | 400 | 5400 | > 10 | < 2 | > 10 | –
Cc1ccncc1CCC1CCN(S(=O)(=O)CC2(N(O)C=O)CCOCC2)CC1 | 3.5 | > 7.2 | 5900 | 110 | 630 | > 10 | 3.4 | > 10 | –
Cc1cc(F)ccc1CCC1CCN(S(=O)(=O)CC2(N(O)C=O)CCN(C(=O)C3CCC3)CC2)CC1 | – | – | – | 1.9 | 11 | – | – | – | –
CN1CCC(CS(=O)(=O)N2CCN(c3ccc(F)cc3)CC2)(N(O)C=O)CC1 | – | 2.9 | 570 | 530 | – | – | – | > 6.7 | > 10
Cc1cc(S(C)(=O)=O)ccc1CCC1CCN(S(=O)(=O)CC2(N(O)C=O)CCOCC2)CC1 | 3.3 | > 10 | 1700 | 5.8 | 530 | > 10 | 2 | > 10 | –
Cc1ccccc1CCC1CCN(S(=O)(=O)CC2(N(O)C=O)CCN(C(=O)C3CCC3)CC2)CC1 | – | – | – | 4.1 | 13 | – | – | – | –
Cc1cnc(C)c(CCC2CCN(S(=O)(=O)CC3(N(O)C=O)CCOCC3)CC2)c1 | > 10 | > 10 | 8400 | 380 | 5200 | > 10 | – | > 10 | –
CC(CS(=O)(=O)N1CCN(c2ccc(F)cc2)CC1)N(O)C=O (racemic) | – | 0.226 | 154 | – | – | – | – | > 10 | 1
